Data from PMC6976987 (Molecular Genetics and Metabolism Reports, 2020).
Like-named read-outs stand apart in the source and are kept apart here.

Tests used:
Safety assessments [1] = type: in vivo, human
Method in brief: (§1)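 Open-label study in healthy adults. Safety was monitored after a single dose (Day 1), during multiple doses alone (Days 2–8), and during co-dosing (Days 9–15 with the CYP3A/P-gp inhibitor; Days 9–18 with the CYP2D6 inhibitor). Measures: treatment-emergent AEs, clinical labs, vital signs, physical exams, 12-lead ECG, 12 h continuous telemetry. An AE counted as treatment-related if possibly, probably or definitely related to study drug.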

Safety assessments [2] = type: in vivo, human; remark: listed apart in the source
Method in brief: as §1

[3] = type: in vivo, human
Method in brief: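 Open-label, fixed-sequence study in healthy CYP2D6 non-poor metabolizers. Oral test compound 84 mg, fasted: single dose Day 1, BID Days 2–8, then BID with a strong CYP3A/P-gp inhibitor 400 mg QD Days 9–15. Plasma sampled to 36 h Day 1, 12 h Day 8, 72 h Day 15, plus pre-dose samples. LC-MS/MS, LLOQ 0.2 ng/mL. Non-compartmental PK; ratios from log-transformed mixed-effects model with 90% CI.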

[4] = concomitant dosing of eliglustat with ketoconazole, Days 9 to 15, N = 33
[5] = following a single dose of eliglustat, Day 1, N = 36
[6] = ketoconazole study (N = 36), whole study
[7] = multiple-dose eliglustat period, Days 2 to 8, N = 34
[8] = concomitant dosing of eliglustat with paroxetine
[9] = concomitant dosing of eliglustat with paroxetine, Days 9 to 18, N = 35
[10] = multiple-dose eliglustat alone, Days 2 to 8, N = 36
[11] = paroxetine study (N = 36), whole study
[12] = CYP2D6 EMs only, eliglustat 84 mg BID with ketoconazole 400 mg QD
[13] = CYP2D6 non-PMs, eliglustat 84 mg BID with ketoconazole 400 mg QD

SMILES: CCCCCCCC(=O)N[C@H](CN1CCCC1)[C@H](O)c1ccc2c(c1)OCCO2 [eliglustat]
- tolerability (Safety assessments [1]; administered alone and with ketoconazole): well tolerated
- subjects with dysmenorrhea of moderate intensity (Safety assessments [1]; concomitant dosing of eliglustat with ketoconazole): 3.0%
- number of AEs (Safety assessments [1]; [4]): 33 AEs
- subjects with AEs (Safety assessments [1]; [4]): 48.5%
- subjects reporting AEs related to eliglustat (Safety assessments [1]; concomitant dosing with ketoconazole, N = 33): 36.4%
- subjects reporting AEs possibly related to both eliglustat and ketoconazole (Safety assessments [1]; concomitant dosing, N = 33): 33.3%
- subjects reporting treatment-related AEs (Safety assessments [1]; [5]): 5.6%
- QTcF interval prolongation (Safety assessments [1]; ketoconazole study): no clinically significant prolongations of QTcF interval
- Any adverse event (AE), number of events (Safety assessments [1]; [6]): 58 N
- Any adverse event (AE), number of subjects (Safety assessments [1]; [6]): 20 (55.6%) N (%)
- Any treatment-related AE, number of events (Safety assessments [1]; [6]): 45 N
- Any treatment-related AE, number of subjects (Safety assessments [1]; [6]): 15 (41.7%) N (%)
- Discontinuations due to AE, number of events (Safety assessments [1]; [6]): 0 N
- Discontinuations due to AE, number of subjects (Safety assessments [1]; [6]): 0 (0.0%) N (%)
- Serious AEs, number of events (Safety assessments [1]; [6]): 0 N
- Serious AEs, number of subjects (Safety assessments [1]; [6]): 0 (0.0%) N (%)
- Severe AEs, number of events (Safety assessments [1]; [6]): 0 N
- Severe AEs, number of subjects (Safety assessments [1]; [6]): 0 (0.0%) N (%)
- subjects with dysmenorrhea of moderate intensity (Safety assessments [1]; multiple-dose eliglustat): 2.9%
- number of AEs (Safety assessments [1]; [7]): 21 AEs
- subjects with AEs (Safety assessments [1]; [7]): 32.4%
- subjects reporting treatment-related AEs (Safety assessments [1]; multiple-dose eliglustat, N = 34): 23.5%
- subjects with headache of moderate intensity (Safety assessments [1]; multiple-dose eliglustat, possibly related to eliglustat, unlikely related to ketoconazole): 2.9%
- tolerability (Safety assessments [2]; administered alone and with paroxetine): well tolerated
- subjects with application site dermatitis (Safety assessments [2]; [8]): 31.4%
- subjects with moderate treatment-related headache (Safety assessments [2]; [8]): 11.4%
- number of AEs (Safety assessments [2]; [9]): 194 events
- subjects with AEs (Safety assessments [2]; [9]): 91.4%
- subjects reporting AEs related to eliglustat (Safety assessments [2]; concomitant dosing with paroxetine, N = 35): 65.7%
- subjects reporting AEs possibly related to both eliglustat and paroxetine (Safety assessments [2]; concomitant dosing, N = 35): 65.7%
- subjects reporting treatment-related AEs (Safety assessments [2]; [5]): 5.6%
- subjects with moderate gastritis (Safety assessments [2]; following multiple-dose eliglustat): 5.6%
- subjects who discontinued treatment due to AEs (Safety assessments [2]; gastritis (eliglustat alone), dizziness and nausea, nausea and panic attack (concomitant dosing)): 8.3%
- subjects with moderate treatment-related headache (Safety assessments [2]; multiple-dose eliglustat): 2.8%
- number of AEs (Safety assessments [2]; [10]): 31 events
- subjects with AEs (Safety assessments [2]; [10]): 41.7%
- subjects reporting treatment-related AEs (Safety assessments [2]; multiple-dose eliglustat, Days 2 to 8, N = 36): 27.8%
- Any adverse event (AE), number of events (Safety assessments [2]; [11]): 233 N
- Any adverse event (AE), number of subjects (Safety assessments [2]; [11]): 33 (91.7%) N (%)
- Any treatment-related AE, number of events (Safety assessments [2]; [11]): 155 N
- Any treatment-related AE, number of subjects (Safety assessments [2]; [11]): 26 (72.2%) N (%)
- Discontinuations due to AE, number of events (Safety assessments [2]; [11]): 5 N
- Discontinuations due to AE, number of subjects (Safety assessments [2]; [11]): 3 (8.3%) N (%)
- Serious AEs, number of events (Safety assessments [2]; [11]): 0 N
- Serious AEs, number of subjects (Safety assessments [2]; [11]): 0 (0.0%) N (%)
- Severe AEs, number of events (Safety assessments [2]; [11]): 0 N
- Severe AEs, number of subjects (Safety assessments [2]; [11]): 0 (0.0%) N (%)
- increase in eliglustat AUC0-τ compared to eliglustat alone [3, 12]: 4.4 fold
- increase in eliglustat Cmax compared to eliglustat alone [3, 12]: 4.0 fold
- increase in eliglustat AUC0-τ (exposure) compared to eliglustat alone [3, 13]: 4.3 fold
- increase in eliglustat Cmax compared to eliglustat alone [3, 13]: 3.8 fold
- Ratio (%) of geometric least squares mean, Cmax ([3]; all subjects, multiple dose, test 400 mg ketoconazole oral QD + 84 mg eliglustat oral BID (N = 33) vs reference 84 mg eliglustat oral BID alone (N = 33)): 3.84%
- Ratio (%) of geometric least squares mean, AUC0-t ([3]; all subjects, multiple dose, test 400 mg ketoconazole oral QD + 84 mg eliglustat oral BID (N = 33) vs reference 84 mg eliglustat oral BID alone (N = 33), 0 to 12 h): 4.27%
- increase in eliglustat exposure ([3]; co-administered with ketoconazole (discussion, rounded)): 4 fold
- half-life ([3]; human, plasma, oral, 84 mg): 5.1 h
